Assay results as given in ChEMBL document CHEMBL1123924, “Structure-activity studies of antagonists of luteinizing hormone-releasing hormone with emphasis on the amino-terminal region” (1987).
Non-standard residues stand in square brackets, D forms with d. Residues, ends and D or L forms follow the SMILES beside them. d(hArg(Et2)) = CCN=C(NCC)NCCCC[C@@H](N)C(=O)O; dPhe(4-Cl) = N[C@H](Cc1ccc(Cl)cc1)C(=O)O; d2Nal = N[C@H](Cc1ccc2ccccc2c1)C(=O)O

Legend:
Assay type in all cases: functional
Rattus norvegicus [1] = species: Rattus norvegicus; experiment: Antiovulatory activity was expressed as the percentage of 8 rats blocked at a dose 3 ug.
Summary of the method: (§1)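 Sprague-Dawley rats given peptide by subcutaneous injection at noon on the day of proestrus, in 40% propane-1,2-diol–0.9% saline vehicle. Oviducts examined for ova the following day.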

Rattus norvegicus [2] = species: Rattus norvegicus; experiment: Antiovulatory activity was expressed as the percentage of 10 rats blocked at a dose 3 ug.; summary of the method: as §1
Rattus norvegicus [3] = species: Rattus norvegicus; experiment: Antiovulatory activity was expressed as the percentage of 9 rats blocked at a dose 1 ug.; summary of the method: as §1
Rattus norvegicus [4] = species: Rattus norvegicus; experiment: Antiovulatory activity was expressed as the percentage of 10 rats blocked at a dose 1.5 ug.; summary of the method: as §1
Rattus norvegicus [5] = species: Rattus norvegicus; experiment: Antiovulatory activity was expressed as the percentage of 9 rats blocked at a dose 3 ug.; summary of the method: as §1
Rattus norvegicus [6] = species: Rattus norvegicus; experiment: Antiovulatory activity was expressed as the percentage of 13 rats blocked at a dose 1 ug.; summary of the method: as §1
Rattus norvegicus [7] = species: Rattus norvegicus; experiment: Antiovulatory activity was expressed as the percentage of 16 rats blocked at a dose 1 ug.; summary of the method: as §1
Rattus norvegicus [8] = species: Rattus norvegicus; experiment: Antiovulatory activity was expressed as the percentage of 7 rats blocked at a dose 3 ug.; summary of the method: as §1
Rattus norvegicus [9] = species: Rattus norvegicus; experiment: Antiovulatory activity was expressed as the percentage of 8 rats blocked at a dose 1 ug.; summary of the method: as §1
Rattus norvegicus [10] = species: Rattus norvegicus; experiment: Antiovulatory activity was expressed as the percentage of 11 rats blocked at a dose 1 ug.; summary of the method: as §1
Rattus norvegicus [11] = species: Rattus norvegicus; experiment: Antiovulatory activity was expressed as the percentage of 9 rats blocked at a dose 7.5 ug.; summary of the method: as §1
Rattus norvegicus [12] = species: Rattus norvegicus; experiment: Antiovulatory activity was expressed as the percentage of 10 rats blocked at a dose 0.5 ug.; summary of the method: as §1
Rattus norvegicus [13] = species: Rattus norvegicus; experiment: Antiovulatory activity was expressed as the percentage of 8 rats blocked at a dose 7.5 ug.; summary of the method: as §1
Rattus norvegicus [14] = species: Rattus norvegicus; experiment: Antiovulatory activity was expressed as the percentage of 10 rats blocked at a dose 1 ug.; summary of the method: as §1
Rattus norvegicus [15] = species: Rattus norvegicus; experiment: Antiovulatory activity was expressed as the percentage of 11 rats blocked at a dose 0.5 ug.; summary of the method: as §1

## CC(=O)N[C@H](Cc1ccccc1)C(=O)N[C@H](Cc1ccccc1)C(=O)N[C@H](Cc1ccccc1)C(=O)N[C@@H](CO)C(=O)N[C@@H](Cc1ccc(O)cc1)C(=O)N[C@H](CCCN=C(N)N)C(=O)N[C@@H](Cc1ccccc1)C(=O)N[C@@H](CCCN=C(N)N)C(=O)N1CCC[C@H]1C(=O)N[C@H](C)C(N)=O
Rattus norvegicus [1]
  Antiovulatory activity: 0%

## CC(=O)N[C@H](Cc1c[nH]c2ccccc12)C(=O)N[C@H](Cc1ccccc1)C(=O)N[C@H](Cc1ccccc1)C(=O)N[C@@H](CO)C(=O)N[C@@H](Cc1ccc(O)cc1)C(=O)N[C@H](CCCN=C(N)N)C(=O)N[C@@H](Cc1ccccc1)C(=O)N[C@@H](CCCN=C(N)N)C(=O)N1CCC[C@H]1C(=O)N[C@H](C)C(N)=O
Rattus norvegicus [2]
  Antiovulatory activity: 0%

## CC(=O)N[C@H](Cc1ccc2ccccc2c1)C(=O)N[C@H](Cc1ccccc1)C(=O)N[C@H](Cc1ccc(O)cc1)C(=O)N[C@@H](CO)C(=O)N[C@@H](Cc1ccc(O)cc1)C(=O)N[C@H](CCCN=C(N)N)C(=O)N[C@@H](Cc1ccccc1)C(=O)N[C@@H](CCCN=C(N)N)C(=O)N1CCC[C@H]1C(=O)N[C@H](C)C(N)=O
Rattus norvegicus [3]
  Antiovulatory activity: 0%

## CC(=O)N[C@H](Cc1ccc(Cl)cc1)C(=O)N[C@H](Cc1ccc(Cl)cc1)C(=O)N[C@H](Cc1c[nH]c2ccccc12)C(=O)N[C@@H](CO)C(=O)N[C@@H](Cc1ccc(O)cc1)C(=O)N[C@H](CCCN=C(N)N)C(=O)N[C@@H](CC(C)C)C(=O)N[C@@H](CCCN=C(N)N)C(=O)N1CCC[C@H]1C(=O)N[C@H](C)C(N)=O (HELM PEPTIDE1{[ac].[O=C([C@@H](Cc1ccc(Cl)cc1)N[*:1])[*:2]].[O=C([C@@H](Cc1ccc(Cl)cc1)N[*:1])[*:2]].[dW].S.Y.[dR].L.R.P.[dA].[am]}$$$$V2.0)
Rattus norvegicus [4]
  Antiovulatory activity: 10%
Rattus norvegicus [5]
  Antiovulatory activity: 67%

## CC(=O)N[C@H](Cc1ccc2ccccc2c1)C(=O)N[C@H](Cc1ccc(Cl)cc1)C(=O)N[C@H](Cc1c[nH]c2ccccc12)C(=O)N[C@@H](CO)C(=O)N[C@@H](Cc1ccc(O)cc1)C(=O)N[C@H](CCCN=C(N)N)C(=O)N[C@@H](CC(C)C)C(=O)N[C@@H](CCCN=C(N)N)C(=O)N1CCC[C@H]1C(=O)N[C@H](C)C(N)=O (HELM PEPTIDE1{[ac].[O=C([C@@H](Cc1ccc2ccccc2c1)N[*:1])[*:2]].[O=C([C@@H](Cc1ccc(Cl)cc1)N[*:1])[*:2]].[dW].S.Y.[dR].L.R.P.[dA].[am]}$$$$V2.0)
Rattus norvegicus [6]
  Antiovulatory activity: 77%

## CC(=O)N[C@H](Cc1ccc2ccccc2c1)C(=O)N[C@H](Cc1ccc(O)cc1)C(=O)N[C@H](Cc1ccccc1)C(=O)N[C@@H](CO)C(=O)N[C@@H](Cc1ccc(O)cc1)C(=O)N[C@H](CCCN=C(N)N)C(=O)N[C@@H](Cc1ccccc1)C(=O)N[C@@H](CCCN=C(N)N)C(=O)N1CCC[C@H]1C(=O)N[C@H](C)C(N)=O
Rattus norvegicus [7]
  Antiovulatory activity: 0%
Rattus norvegicus [8]
  Antiovulatory activity: 14%

## CCNC(=NCCCC[C@@H](NC(=O)[C@H](Cc1ccc(O)cc1)NC(=O)[C@H](CO)NC(=O)[C@@H](Cc1c[nH]c2ccccc12)NC(=O)[C@@H](Cc1ccc(Cl)cc1)NC(=O)[C@@H](Cc1ccc2ccccc2c1)NC(C)=O)C(=O)N[C@@H](Cc1ccccc1)C(=O)N[C@@H](CCCN=C(N)N)C(=O)N1CCC[C@H]1C(=O)N[C@H](C)C(N)=O)NCC (Ac-[d2Nal][dPhe(4-Cl)][dW]SY[d(hArg(Et2))]FRP[dA]-NH2)
Rattus norvegicus [9]
  Antiovulatory activity: 63%

## CC(=O)N[C@H](Cc1ccc2ccccc2c1)C(=O)N[C@H](Cc1ccc2ccccc2c1)C(=O)N[C@H](Cc1ccc(O)cc1)C(=O)N[C@@H](CO)C(=O)N[C@@H](Cc1ccc(O)cc1)C(=O)N[C@H](CCCN=C(N)N)C(=O)N[C@@H](Cc1ccccc1)C(=O)N[C@@H](CCCN=C(N)N)C(=O)N1CCC[C@H]1C(=O)N[C@H](C)C(N)=O
Rattus norvegicus [10]
  Antiovulatory activity: 9%
Rattus norvegicus [1]
  Antiovulatory activity: 38%
Rattus norvegicus [11]
  Antiovulatory activity: 100%

## CC(=O)N[C@H](Cc1ccc2ccccc2c1)C(=O)N[C@H](Cc1ccccc1)C(=O)N[C@H](Cc1ccccc1)C(=O)N[C@@H](CO)C(=O)N[C@@H](Cc1ccc(O)cc1)C(=O)N[C@H](CCCN=C(N)N)C(=O)N[C@@H](CC1CCCCC1)C(=O)N[C@@H](CCCN=C(N)N)C(=O)N1CCC[C@H]1C(=O)N[C@H](C)C(N)=O
Rattus norvegicus [12]
  Antiovulatory activity: 80%

## CC(=O)N[C@H](Cc1ccc(Cl)cc1)C(=O)N[C@H](Cc1ccccc1)C(=O)N[C@H](Cc1ccccc1)C(=O)N[C@@H](CO)C(=O)N[C@@H](Cc1ccc(O)cc1)C(=O)N[C@H](CCCN=C(N)N)C(=O)N[C@@H](Cc1ccccc1)C(=O)N[C@@H](CCCN=C(N)N)C(=O)N1CCC[C@H]1C(=O)N[C@H](C)C(N)=O
Rattus norvegicus [1]
  Antiovulatory activity: 63%

## CC(=O)N[C@H](Cc1ccc2ccccc2c1)C(=O)N[C@H](Cc1ccc(Cl)cc1)C(=O)N[C@H](Cc1ccc(Cl)cc1)C(=O)N[C@@H](CO)C(=O)N[C@@H](Cc1ccc(O)cc1)C(=O)N[C@H](CCCN=C(N)N)C(=O)N[C@@H](Cc1ccccc1)C(=O)N[C@@H](CCCN=C(N)N)C(=O)N1CCC[C@H]1C(=O)N[C@H](C)C(N)=O
Rattus norvegicus [1]
  Antiovulatory activity: 63%
Rattus norvegicus [9]
  Antiovulatory activity: 0%

## CC(=O)N[C@H](Cc1ccc2ccccc2c1)C(=O)N[C@H](Cc1ccc(Cl)cc1)C(=O)N[C@H](Cc1ccccc1)C(=O)N[C@@H](CO)C(=O)N[C@@H](Cc1ccc(O)cc1)C(=O)N[C@H](CCCN=C(N)N)C(=O)N[C@@H](Cc1ccccc1)C(=O)N[C@@H](CCCN=C(N)N)C(=O)N1CCC[C@H]1C(=O)N[C@H](C)C(N)=O
Rattus norvegicus [12]
  Antiovulatory activity: 10%
Rattus norvegicus [3]
  Antiovulatory activity: 56%

## CC(=O)N[C@H](Cc1ccc(Cl)cc1)C(=O)N[C@H](Cc1ccc(Cl)cc1)C(=O)N[C@H](Cc1c[nH]c2ccccc12)C(=O)N[C@@H](CO)C(=O)N[C@@H](Cc1ccc(O)cc1)C(=O)N[C@H](Cc1ccccc1)C(=O)N[C@@H](Cc1ccccc1)C(=O)N[C@@H](CCCN=C(N)N)C(=O)N1CCC[C@H]1C(=O)N[C@H](C)C(N)=O
Rattus norvegicus [13]
  Antiovulatory activity: 8%

## CC(=O)N[C@H](Cc1ccc(Cl)cc1)C(=O)N[C@H](Cc1ccc(Cl)cc1)C(=O)N[C@H](Cc1c[nH]c2ccccc12)C(=O)N[C@@H](CO)C(=O)N[C@@H](Cc1ccc(O)cc1)C(=O)N[C@H](CCCN=C(N)N)C(=O)N[C@@H](Cc1ccccc1)C(=O)N[C@@H](CCCN=C(N)N)C(=O)N1CCC[C@H]1C(=O)N[C@H](C)C(N)=O (HELM PEPTIDE1{[ac].[O=C([C@@H](Cc1ccc(Cl)cc1)N[*:1])[*:2]].[O=C([C@@H](Cc1ccc(Cl)cc1)N[*:1])[*:2]].[dW].S.Y.[dR].F.R.P.[dA].[am]}$$$$V2.0)
Rattus norvegicus [14]
  Antiovulatory activity: 70%
Rattus norvegicus [2]
  Antiovulatory activity: 100%

## CC(=O)N[C@H](Cc1ccc2ccccc2c1)C(=O)N[C@H](Cc1ccc(O)cc1)C(=O)N[C@H](Cc1ccc(O)cc1)C(=O)N[C@@H](CO)C(=O)N[C@@H](Cc1ccc(O)cc1)C(=O)N[C@H](CCCN=C(N)N)C(=O)N[C@@H](Cc1ccccc1)C(=O)N[C@@H](CCCN=C(N)N)C(=O)N1CCC[C@H]1C(=O)N[C@H](C)C(N)=O
Rattus norvegicus [9]
  Antiovulatory activity: 0%

## CC(=O)N[C@H](Cc1ccc(Cl)cc1)C(=O)N[C@H](Cc1ccc(Cl)cc1)C(=O)N[C@H](Cc1c[nH]c2ccccc12)C(=O)N[C@@H](CO)C(=O)N[C@@H](Cc1ccc(O)cc1)C(=O)N[C@H](Cc1ccc2ccccc2c1)C(=O)N[C@@H](Cc1ccccc1)C(=O)N[C@@H](CCCN=C(N)N)C(=O)N1CCC[C@H]1C(=O)N[C@H](C)C(N)=O
Rattus norvegicus [13]
  Antiovulatory activity: 0%

## CC(=O)N[C@H](Cc1ccc2ccccc2c1)C(=O)N[C@H](Cc1ccc2ccccc2c1)C(=O)N[C@H](Cc1c(F)c(F)c(F)c(F)c1F)C(=O)N[C@@H](CO)C(=O)N[C@@H](Cc1ccc(O)cc1)C(=O)N[C@H](CCCN=C(N)N)C(=O)N[C@@H](Cc1ccccc1)C(=O)N[C@@H](CCCN=C(N)N)C(=O)N1CCC[C@H]1C(=O)N[C@H](C)C(N)=O
Rattus norvegicus [11]
  Antiovulatory activity: 0%

## CC(=O)N[C@H](Cc1ccc2ccccc2c1)C(=O)N[C@H](Cc1ccc2ccccc2c1)C(=O)N[C@H](Cc1ccccc1)C(=O)N[C@@H](CO)C(=O)N[C@@H](Cc1ccc(O)cc1)C(=O)N[C@H](CCCN=C(N)N)C(=O)N[C@@H](Cc1ccccc1)C(=O)N[C@@H](CCCN=C(N)N)C(=O)N1CCC[C@H]1C(=O)N[C@H](C)C(N)=O
Rattus norvegicus [2]
  Antiovulatory activity: 100%

## CC(=O)N[C@H](Cc1ccc2ccccc2c1)C(=O)N[C@H](Cc1ccc2ccccc2c1)C(=O)N[C@H](Cc1c[nH]cn1)C(=O)N[C@@H](CO)C(=O)N[C@@H](Cc1ccc(O)cc1)C(=O)N[C@H](CCCN=C(N)N)C(=O)N[C@@H](Cc1ccccc1)C(=O)N[C@@H](CCCN=C(N)N)C(=O)N1CCC[C@H]1C(=O)N[C@H](C)C(N)=O
Rattus norvegicus [2]
  Antiovulatory activity: 0%

## CC(=O)N[C@H](Cc1ccc2ccccc2c1)C(=O)N[C@H](Cc1ccc(Cl)cc1)C(=O)N[C@H](Cc1c[nH]c2ccccc12)C(=O)N[C@@H](CO)C(=O)N[C@@H](Cc1ccc(O)cc1)C(=O)N[C@H](CCCN=C(N)N)C(=O)N[C@@H](Cc1ccccc1)C(=O)N[C@@H](CCCN=C(N)N)C(=O)N1CCC[C@H]1C(=O)N[C@H](C)C(N)=O (HELM PEPTIDE1{[ac].[O=C([C@@H](Cc1ccc2ccccc2c1)N[*:1])[*:2]].[O=C([C@@H](Cc1ccc(Cl)cc1)N[*:1])[*:2]].[dW].S.Y.[dR].F.R.P.[dA].[am]}$$$$V2.0)
Rattus norvegicus [15]
  Antiovulatory activity: 64%

## CC(=O)N[C@H](Cc1ccc2ccccc2c1)C(=O)N[C@H](Cc1ccc2ccccc2c1)C(=O)N[C@H](Cc1ccc2ccccc2c1)C(=O)N[C@@H](CO)C(=O)N[C@@H](Cc1ccc(O)cc1)C(=O)N[C@H](CCCN=C(N)N)C(=O)N[C@@H](Cc1ccccc1)C(=O)N[C@@H](CCCN=C(N)N)C(=O)N1CCC[C@H]1C(=O)N[C@H](C)C(N)=O
Rattus norvegicus [5]
  Antiovulatory activity: 15%
